Results on four compounds are retold here after ChEMBL document CHEMBL3227991, “5-Iminodaunorubicin. Reduced cardiotoxic properties in an antitumor anthracycline” (J Med Chem, 1979).

Series [1] deals with Salmonella typhimurium. As to the kind of experiment: Genotoxicity in Salmonella typhimurium TA100 assessed as number of revertants by Ames test. The class given is toxicity, organism-based. Conditions: salmonella enterica subsp. enterica serovar typhimurium. In general terms: In the Ames test, an excess of revertant colonies over the control signals mutagenicity.
The test system of series [2] is P388. As to the kind of experiment: Antitumor activity against mouse P388 cells allografted in mouse assessed as increase in survival time at 0.78 mg/kg, ip administered as qd for 1 to 9 days relative to control. To be noted: route intraperitoneal. The class given is functional.
Series [3] concerns P388. Briefly: Antitumor activity against mouse P388 cells allografted in mouse assessed as increase in survival time at 1.56 mg/kg, ip administered as qd for 1 to 9 days relative to control. It is filed as functional. Conditions: route intraperitoneal.
Series [4] concerns P388. Briefly: Antitumor activity against mouse P388 cells allografted in mouse assessed as increase in survival time at 2 mg/kg, ip administered as single dose on day 5, 9 and 13 relative to control. To be noted: route intraperitoneal. It is filed as functional. In outline:
(§1)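 Mice received ip P388 leukemia cells on day 0. Disease was left to progress and ip dosing was delayed to days 5, 9 and 13. Survival time of treated relative to control mice was expressed as % T/C, with ≥125 defined as active. Values are means of repeated tests (27 for reference agents, duplicate for others).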

Series [5] relates to Salmonella typhimurium. Briefly: Genotoxicity in Salmonella typhimurium TA98 at >8 ug/plate by Ames test. It is filed as toxicity, organism-based. To be noted: salmonella enterica subsp. enterica serovar typhimurium.
Series [6] relates to Salmonella typhimurium. As to the kind of experiment: Genotoxicity in Salmonella typhimurium TA98 assessed as number of revertants by Ames test. It is filed as toxicity, organism-based. Conditions: salmonella enterica subsp. enterica serovar typhimurium. The essentials: (§2)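 Ames reversion in S. typhimurium TA98, run with and without microsomal activation; doses up to a maximum of 32 μg/plate; four determinations; mutagenicity given as revertants/nmol.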

Series [7] has as its system L1210. As to the kind of experiment: Inhibition of DNA synthesis in mouse L1210 cells. The class given is functional. Conditions: read-out: ED50 (the source's name).
Series [8] concerns P388. As to the kind of experiment: Antitumor activity against mouse P388 cells allografted in mouse assessed as increase in survival time at 4 mg/kg, ip administered as single dose for every 4 days up to 13 days relative to control. The class given is functional. To be noted: route intraperitoneal. The essentials: as §1
Series [9] has as its system P388. Briefly: Antitumor activity against mouse P388 cells allografted in mouse assessed as increase in survival time at 0.2 mg/kg, ip administered as qd for 1 to 9 days relative to control. It is filed as functional. Conditions: route intraperitoneal.
The species named for the next series is Rattus norvegicus. Briefly: Cardiotoxicity in rat assessed as minimum cumulative drug dose causing electrocardiographic changes. The class given is toxicity, organism-based. To be noted: in vivo. The essentials: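 Zbinden cardiotoxicity test in rats; endpoint is the minimum cumulative dose producing significant electrocardiographic changes, expressed in mg/kg.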

Series [10] concerns L1210. As to the kind of experiment: Inhibition of RNA synthesis in mouse L1210 cells. To be noted: read-out: ED50 (the source's name). It is filed as functional.
Series [11] deals with Salmonella typhimurium. Briefly: Genotoxicity in Salmonella typhimurium 908 assessed as number of revertants by Ames test. Conditions: salmonella enterica subsp. enterica serovar typhimurium. The class given is toxicity, organism-based.
In series [12] the test system is P388. As to the kind of experiment: Antitumor activity against mouse P388 cells allografted in mouse assessed as increase in survival time at 16 mg/kg, ip administered as single dose on day 5, 9 and 13 relative to control. The class given is functional. To be noted: route intraperitoneal. In outline: as §1
Series [13] relates to P388. Briefly: Antitumor activity against mouse P388 cells allografted in mouse assessed as increase in survival time at 8 mg/kg, ip administered as single dose on day 5, 9 and 13 relative to control. It is filed as functional. To be noted: route intraperitoneal. The essentials: as §1
Series [14] concerns P388. As to the kind of experiment: Antitumor activity against mouse P388 cells allografted in mouse assessed as increase in survival time at 0.39 mg/kg, ip administered as qd for 1 to 9 days relative to control. It is filed as functional. Conditions: route intraperitoneal.
In series [15] the test system is P388. Briefly: Antitumor activity against mouse P388 cells allografted in mouse assessed as increase in survival time at 3 mg/kg, ip administered as single dose on day 5, 9 and 13 relative to control. It is filed as functional. To be noted: route intraperitoneal. In outline: as §1
In series [16] the test system is B16. As to the kind of experiment: Antitumor activity against mouse B16 cells allografted in mouse assessed as increase in survival time at 12.5 mg/kg, ip administered as single dose on day 5 relative to control. It is filed as functional. Conditions: route intraperitoneal. In outline:
(§3)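 B16 melanoma in mice. Treatment was given as nine daily doses, as a single dose on day 1, or as a single dose delayed to day 5. Activity was taken as the increase in survival time of treated versus control animals (% T/C).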

The test system of series [17] is P388. As to the kind of experiment: Antitumor activity against mouse P388 cells allografted in mouse assessed as increase in survival time at 6 mg/kg, ip administered as single dose on day 5, 9 and 13 relative to control. It is filed as functional. Conditions: route intraperitoneal. The essentials: as §1
For series [18], the system named is P388. As to the kind of experiment: Antitumor activity against mouse P388 cells allografted in mouse assessed as increase in survival time at 4 mg/kg, ip administered as qd for 1 to 9 days relative to control. The class given is functional. To be noted: route intraperitoneal.
Series [19] has as its system P388. As to the kind of experiment: Antitumor activity against mouse P388 cells allografted in mouse assessed as increase in survival time at 0.5 mg/kg, ip administered as qd for 1 to 9 days relative to control. To be noted: route intraperitoneal. The class given is functional.
Series [20] concerns Salmonella typhimurium. As to the kind of experiment: Genotoxicity in Salmonella typhimurium TA98 assessed as number of revertants by Ames test in presence of microsomal activation. It is filed as toxicity, organism-based. To be noted: salmonella enterica subsp. enterica serovar typhimurium. The essentials: as §2
The test system of series [21] is Salmonella typhimurium. Briefly: Genotoxicity in Salmonella typhimurium TA98 assessed as number of revertants by Ames test in absence of microsomal activation. The class given is toxicity, organism-based. To be noted: salmonella enterica subsp. enterica serovar typhimurium. The essentials:
as §2

Series [22] deals with Salmonella typhimurium. Briefly: Genotoxicity in Salmonella typhimurium TA100 by Ames test. It is filed as toxicity, organism-based. Conditions: salmonella enterica subsp. enterica serovar typhimurium.
In series [23] the test system is P388. As to the kind of experiment: Antitumor activity against mouse P388 cells allografted in mouse assessed as increase in survival time at 24 mg/kg, ip administered as single dose on day 5, 9 and 13 relative to control. The class given is functional. Conditions: route intraperitoneal. In outline:
as §1

Series [24] concerns Salmonella typhimurium. Briefly: Genotoxicity in Salmonella typhimurium TA98 at 32 ug/plate by Ames test. The class given is toxicity, organism-based. To be noted: salmonella enterica subsp. enterica serovar typhimurium. In outline: as §2
The subject of series [25] is B16. As to the kind of experiment: Antitumor activity against mouse B16 cells allografted in mouse assessed as increase in survival time at 2 mg/kg, ip administered as qd for 1 to 9 days relative to control. To be noted: route intraperitoneal. It is filed as functional. In outline:
as §3

Series [26] concerns B16. As to the kind of experiment: Antitumor activity against mouse B16 cells allografted in mouse assessed as increase in survival time at 6.25 mg/kg, ip administered as single dose on day 1 relative to control. It is filed as functional. Conditions: route intraperitoneal. The essentials: as §3
For series [27], the system named is P388. As to the kind of experiment: Antitumor activity against mouse P388 cells allografted in mouse assessed as increase in survival time at 1 mg/kg, ip administered as qd for 1 to 9 days relative to control. Conditions: route intraperitoneal. It is filed as functional.
The test system of series [28] is P388. Briefly: Antitumor activity against mouse P388 cells allografted in mouse assessed as increase in survival time at 12 mg/kg, ip administered as single dose on day 5, 9 and 13 relative to control. It is filed as functional. To be noted: route intraperitoneal. In outline:
as §1

The subject of series [29] is P388. Briefly: Antitumor activity against mouse P388 cells allografted in mouse assessed as increase in survival time at 2 mg/kg, ip administered as qd for 1 to 9 days relative to control. To be noted: route intraperitoneal. It is filed as functional.
Another series concerns Calf thymus DNA. As to the kind of experiment: Binding affinity to calf thymus DNA assessed as change in melting temperature. It is filed as nucleic-acid assay. To be noted: Bos taurus. In outline: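 Thermal denaturation of isolated helical DNA in 0.010 M phosphate buffer, pH 7.0, with 10⁻⁵ M EDTA and 5% Me₂SO to solubilize compounds; read-out is the increase in melting temperature (ΔTm, °C).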

The subject of series [30] is P388. As to the kind of experiment: Antitumor activity against mouse P388 cells allografted in mouse assessed as increase in survival time at 1.5 mg/kg, ip administered as single dose on day 5, 9 and 13 relative to control. It is filed as functional. To be noted: route intraperitoneal. In outline:
as §1

In series [31] the test system is Salmonella typhimurium. As to the kind of experiment: Genotoxicity in Salmonella typhimurium 8907 assessed as number of revertants by Ames test in presence of S9 fraction. Conditions: salmonella enterica subsp. enterica serovar typhimurium. It is filed as toxicity, organism-based.
Series [32] concerns P388. As to the kind of experiment: Antitumor activity against mouse P388 cells allografted in mouse assessed as increase in survival time at 6.25 mg/kg administered as qd for 1 to 9 days relative to control. It is filed as functional. In outline: (§4)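 Transplanted P388 leukemia or B16 melanoma in mice, dosed on a schedule of nine daily doses (qd 1-9). Efficacy was the increase in survival time of treated versus control animals (% T/C), from single tests.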

The test system of series [33] is B16. As to the kind of experiment: Antitumor activity against mouse B16 cells allografted in mouse assessed as increase in survival time at 6.25 mg/kg administered as qd for 1 to 9 days relative to control. It is filed as functional. In outline:
as §4

As a reminder, the T/C is the ratio of treated to control. Turning to `COc1cccc2c1C(=O)c1c(O)c3c(c(O)c1C2=O)C[C@@](O)(C(C)=O)C[C@@H]3O[C@H]1C[C@H](N)[C@H](O)[C@H](C)O1.Cl` [DAUNORUBICIN HYDROCHLORIDE], the Activity with Salmonella typhimurium [1] is 0.5 revertants/nmol; with Salmonella typhimurium [5], “Toxic”; in the series on Salmonella typhimurium [6], 100 revertants/nmol; with Salmonella typhimurium [11], 356 revertants/nmol. For the same compound, the T/C with P388 [2] is 160%; in the series on P388 [3], 148%; in the series with P388 [4], 126%; in the series on P388 [8] it was 128%; with P388 [9], 144%; in the series with P388 [12], 126%. Further, the values for the T/C with P388 [13] and in the series with P388 [14] were 132% and 153%, respectively. The EC50 in the series with L1210 [7] was 1000 nM; with L1210 [10], 300 nM. For the same compound, in the series filed under Rattus norvegicus, the MTC was 14 mg/kg.

In general, ΔTm refers to the change in melting temperature against a reference sample. As to `COc1cccc2c1C(=N)c1c(O)c3c(c(O)c1C2=O)C[C@@](O)(C(C)=O)C[C@@H]3O[C@H]1C[C@H](N)[C@H](O)[C@H](C)O1.Cl`, the T/C in the series with P388 [15] was found to be 130%; with B16 [16] it was 122%; in the series with P388 [17], 124%; in the series with P388 [18], 153%; in the series on P388 [19] it was 145%; with P388 [23], 126%. Further, the T/C was 222% in the series with B16 [25]; 173% in the series with B16 [26]; 164% with P388 [27]; 116% with P388 [28]; 170% with P388 [29]; 126% with P388 [30]. The Activity with Salmonella typhimurium [6] was 1 revertants/nmol; with Salmonella typhimurium [20], 0 nmol; in the series on Salmonella typhimurium [21], 0 nmol; with Salmonella typhimurium [22], “Non-toxic”; in the series on Salmonella typhimurium [24] it was “Non-toxic”. In addition, the EC50 with L1210 [7] turned out to be 1600 nM; with L1210 [10] it was 1300 nM. In addition, the MTC in the series listed under Rattus norvegicus came out at 64 mg/kg. The ΔTm in the series with Calf thymus DNA came out at 6.25 °C.

Turning to `COc1cccc2c1C(=O)c1c(O)c3c(c(O)c1C2=O)C[C@@](O)(C(=O)CO)C[C@@H]3O[C@H]1C[C@H](N)[C@H](O)[C@H](C)O1` [DOXORUBICIN], the T/C was found to be 197% in the series on P388 [2]; 176% in the series with P388 [3]; 130% in the series on P388 [4]; 146% in the series with P388 [8]; 160% with P388 [9]; 120% in the series with P388 [12]. Moreover, the T/C turned out to be 159% in the series with P388 [13] and 174% with P388 [14]. In addition, the EC50 with L1210 [7] stood at 1500 nM; in the series with L1210 [10] it was 700 nM. In the series listed under Rattus norvegicus, the MTC came to 11 mg/kg. The ΔTm with Calf thymus DNA came out at 13.4 °C. For the same compound, the Activity in the series with Salmonella typhimurium [31] worked out at 108 revertants/nmol.

In the case of `COc1cccc2c1C(=O)c1c(O)c3c(c(O)c1C2=O)C[C@@](O)(C(N)=O)C[C@@H]3O[C@H]1C[C@H](N)[C@H](O)[C@H](C)O1.Cl`, the T/C is reported as 151% in the series with P388 [32] and 161% with B16 [33].
